The other results are listed elsewhere or left out. Active and inactive are the calls of the source.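 The calls were made as follows, unless noted: active = mean activation of the triplicate above a set limit carried over from the primary screen, none filed active; inactive = the rest.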
The compounds below were run on DAF-12 nuclear receptor (Heterodera glycines), GAL4-LBD fusion (assay: H. glycines DAF-12 receptor agonists, confirmation, cell-based, luminescence, HEK293, GAL4-LBD fusion (AID 743050;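 active = mean activation over triplicate wells above the hit cutoff derived from the earlier primary screen, cut at about 11% in these data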;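 also: 0% = DMSO low control and 100% = 2 mM sodium butyrate high control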)). Details: HEK293 GAL4-hgDAF12 luciferase reporter, agonist mode; at 6.8 µM; stronger effect = higher value; percent of butyrate response.
For `CNS(=O)(=O)c1ccc(NC(=O)Nc2ccc3c(c2)OCO3)cc1`, the activation was 13.2% (active).
In the case of `CS(=O)(=O)N1CCc2nc(-c3ccccc3)sc2C1`, the activation is reported as 10.3% (inactive).
For `Cc1ccc(C(=O)Nc2ccc(C)c(S(=O)(=O)N(C)C)c2)s1`, the activation was 11.2% (active).
For `Cc1cnc(NC(=O)c2ccccn2)s1`, the activation was 15.6% (active).
With `O=C(Nc1ccccc1)c1ccc2c(c1)OCCCO2` the activation was 19.7% (active).
With `COc1ccc(NC(=O)c2ccc(OC)cc2)cc1` the activation was 15.9% (active).
With `C/C(=N\NC(=O)OC(C)(C)C)c1ccc[nH]1` the activation was 13.8% (active).
For `CC1CCCN(c2ccc(C(=O)NCCc3ccccc3)cn2)C1` (stereo not given), the activation was 14.6% (active).
With `O=C(CCSc1ccccc1)N1CCN(c2ccccc2F)CC1` the activation was 14.2% (active).
`N/C(=N\OC(=O)CCC1CCCCC1)c1ccccn1` was tested, and the activation was 12.3% (active).
With `CC(C)(C)c1csc(NC2=NS(=O)(=O)c3ccccc32)n1` the activation was 15.4% (active).
`Cc1ccccc1Nc1nc(-c2cccnc2)cs1` was tested, and the activation was 16.4% (active).
For `Cc1ccc(NC(=O)c2sccc2C)cc1[N+](=O)[O-]`, the activation was 11% (active).
With `CCCNC(=O)c1c(Cl)cnn1-c1ccc(C)cc1` the activation was 9.95% (inactive).
For `O=C(NCCc1c[nH]c2ccccc12)c1cc2ccccc2oc1=O`, the activation was 13.4% (active).
In the case of `Cc1ccc(C(=O)NNc2ncnc3ccccc23)cc1`, the activation is reported as 9.47% (inactive).
With `COC(=O)c1sc(NC(=O)c2ccc(OC)cc2OC)nc1C` the activation was 7.02% (inactive).
In the case of `COc1ccc(-c2cn3cccnc3n2)cc1`, the activation is reported as 9.37% (inactive).
`N#CC1(Nc2ccc(-c3ccc(Cl)cc3)cc2)CCCC1` was tested, and the activation was 8.29% (inactive).
For `CC(=O)c1ccccc1NC(=O)COC(=O)C1COc2ccccc2O1` (stereo not given), the activation was -0.02% (inactive).
In the case of `Cc1cccc(NC(=O)/C=C/c2ccc3c(c2)OCO3)n1`, the activation is reported as 18.1% (active).

These compounds were tested against Oxysterols receptor LXR-beta (Homo sapiens) (UniProt P55055) (assay: LXR agonists, Gal4 luciferase reporter, confirmation, counter-screen for hgDAF-12 agonist project, cell-based, luminescence, HEK293, H. glycines campaign (AID 743051)). Details: 24 h, at 6.8 µM, stronger effect = higher value.
Sequence of Oxysterols receptor LXR-beta (Homo sapiens) (P55055 whole entry, looked up, the tested form may be a part): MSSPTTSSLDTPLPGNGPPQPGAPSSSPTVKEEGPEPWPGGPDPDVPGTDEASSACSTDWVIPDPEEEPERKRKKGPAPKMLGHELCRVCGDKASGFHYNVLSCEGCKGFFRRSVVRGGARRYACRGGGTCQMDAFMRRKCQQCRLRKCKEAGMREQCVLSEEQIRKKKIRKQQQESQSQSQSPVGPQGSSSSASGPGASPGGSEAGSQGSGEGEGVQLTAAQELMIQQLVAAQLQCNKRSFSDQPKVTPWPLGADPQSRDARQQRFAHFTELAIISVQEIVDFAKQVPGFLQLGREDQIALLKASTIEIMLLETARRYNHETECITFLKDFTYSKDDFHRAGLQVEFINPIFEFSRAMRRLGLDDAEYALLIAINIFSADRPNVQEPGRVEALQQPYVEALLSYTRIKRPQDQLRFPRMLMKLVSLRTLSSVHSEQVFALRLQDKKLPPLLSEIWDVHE
In short: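 System: Gal4-LXR luciferase reporter HEK293 cells / Compound: single nominal test compound dose of 6.8 µM / Times: 24 h exposure, 37 °C / Technique: One-Glo luminescence after 15 min / Read-out basis: % activation versus DMSO and positive controls / Benchmarks: DMSO low control, 0.68% final / Replication: n 3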
With `Cc1ccc(NC(=O)c2ccco2)cc1` the activation was 0.49% (inactive).
`COc1cccc(/C=C/C(=O)Nc2ccc3c(c2)OCCO3)c1` was tested, and the activation was 0.69% (inactive).
In the case of `O=C(NCCc1ccc(F)cc1)c1ccc2nccnc2c1`, the activation is reported as 0.74% (inactive).
`S=C(c1ccc(-c2ccccc2)o1)N1CCCCC1` was tested, and the activation was 0.73% (inactive).
In the case of `O=C(Nc1ccc(Cl)c(Cl)c1)c1ccccc1NC(=O)C1CC=CCC1C(=O)O` (stereo not given), the activation is reported as 0.27% (inactive).
For `COc1ccc(C(=O)O/N=C(\N)c2ccccn2)cc1[N+](=O)[O-]`, the activation was 0.59% (inactive).
For `O=C(NCCOc1ccccc1)c1ccccc1`, the activation was 0.69% (inactive).
For `CC1C/C(=N/NC(=O)c2cccs2)CC(C)(C)C1` (stereo not given), the activation was 0.21% (inactive).
In the case of `Oc1cccc2cc(-c3ccncc3)cnc12`, the activation is reported as 0.18% (inactive).
For `CC(C)c1cc(C(N)=O)c(NC(=O)c2cccc(COc3ccc(Br)cc3)c2)s1`, the activation was 0.51% (inactive).
`COc1ccc(-c2cn3ccsc3n2)cc1` was tested, and the activation was 0.84% (inactive).
In the case of `O=C(NC1CCCC1)c1cc(-c2ccccc2)on1`, the activation is reported as 0.75% (inactive).
`Clc1ccc2nc(CSc3ccccc3)cn2c1` was tested, and the activation was 0.71% (inactive).
For `O=C(NNC(=O)c1ccc(Cl)cc1Cl)c1cccs1`, the activation was 0.37% (inactive).
In the case of `O=C(CSC(=S)N1CCCCC1)c1c(F)cccc1F`, the activation is reported as 0.64% (inactive).
In the case of `O=C(Nc1ccc(C2CC2(Cl)Cl)cc1)c1cccc([N+](=O)[O-])c1` (stereo not given), the activation is reported as 0.56% (inactive).
In the case of `O=C(NC1CCC1)c1ccc(C#CC2CC2)cn1`, the activation is reported as 0.57% (inactive).
With `Cn1c(-c2ccc(C(=O)c3ccccc3)s2)nc2ccccc21` the activation was 0.88% (inactive).
`CC(C)C(=O)Nc1cccc(C(=O)Nc2ccc3c(c2)OCO3)c1` was tested, and the activation was 0.72% (inactive).
With `CNS(=O)(=O)c1ccc(NC(=O)Nc2ccc3c(c2)OCO3)cc1` the activation was 0.5% (inactive).
With `CS(=O)(=O)N1CCc2nc(-c3ccccc3)sc2C1` the activation was 0.56% (inactive).
`Cc1ccc(C(=O)Nc2ccc(C)c(S(=O)(=O)N(C)C)c2)s1` was tested, and the activation was 0.45% (inactive).
For `Cc1cnc(NC(=O)c2ccccn2)s1`, the activation was 0.63% (inactive).
With `O=C(Nc1ccccc1)c1ccc2c(c1)OCCCO2` the activation was 1.02% (inactive).
With `COc1ccc(NC(=O)c2ccc(OC)cc2)cc1` the activation was 0.75% (inactive).
With `C/C(=N\NC(=O)OC(C)(C)C)c1ccc[nH]1` the activation was 0.45% (inactive).
`CC1CCCN(c2ccc(C(=O)NCCc3ccccc3)cn2)C1` (stereo not given) was tested, and the activation was 0.64% (inactive).
For `O=C(CCSc1ccccc1)N1CCN(c2ccccc2F)CC1`, the activation was 0.48% (inactive).
For `N/C(=N\OC(=O)CCC1CCCCC1)c1ccccn1`, the activation was 0.49% (inactive).
